Laboratory results published in ChEMBL document CHEMBL1817610, “Synthesis and SAR requirements of adamantane-colchicine conjugates with both microtubule depolymerizing and tubulin clustering activities” (Bioorg Med Chem, 2011).
Activity calls are given as the source filed them. The rule behind the calls is not given here.

Tests used:
A549 [1] = assay: Effect on microtubule network in human A549 cells assessed as microtubule depolymerization and tubulin clustering at 1 uM after 8 hrs by immunofluorescence microscopic analysis; assay type: functional, cell-based
Outline: (§1)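 A549 cells grown on 11 mm glass coverslips at 2 × 10⁴ cells each. Exposure to compounds at 1 and 5 µM for 8 h at 37 °C, 5% CO2, with 0.5% DMSO as negative control. Cells fixed in 4% paraformaldehyde and stained with mouse monoclonal anti-α-tubulin, then Alexa Fluor488 goat anti-mouse IgG (1:200). Fluorescence microscopy, effect scored semi-quantitatively by '+' grades.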

A549 [2] = assay: Cytotoxicity against human A549 cells after 24 hrs by MTT assay; assay type: functional, cell-based; details: A549, 24 h
Outline: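 A549 cells kept in DMEM with 10% FBS and 1% penicillin/streptomycin at 37 °C, 5% CO2, then seeded at 3 × 10³ per well. Exposure 24 h to test agents at 1–12000 nM (DMSO stocks; 0.4% DMSO negative control), 8 wells per concentration. Surviving cells counted by colorimetric MTT (5 mg/mL in PBS). EC50 averaged over three to six experiments.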

A549 [3] = assay: Effect on microtubule network in human A549 cells assessed as microtubule depolymerization at 1 uM after 8 hrs by immunofluorescence microscopic analysis; assay type: functional, cell-based; outline: as §1
Bos taurus = organism: Bos taurus; assay: Inhibition of bovine brain tubulin polymerization after 1 hr
Outline: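 Purified bovine brain tubulin polymerized with 10% DMSO present and test agent at 10 µM. Incubation 1 h, then preparations examined by Allen video-enhanced microscopy.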

A549 [4] = assay: Effect on microtubule network in human A549 cells assessed as microtubule depolymerization and tubulin clustering at 5 uM after 8 hrs by immunofluorescence microscopic analysis; assay type: functional, cell-based; outline: as §1
A549 [5] = assay: Effect on microtubule network in human A549 cells assessed as microtubule binding at 1 uM after 8 hrs by immunofluorescence microscopic analysis; assay type: functional, cell-based
A549 (Homo sapiens) = assay: Effect on microtubule network in human A549 cells assessed as tubulin clustering formation after 8 hrs by immunofluorescence microscopic analysis

Row | SMILES | Activity (A549 [1]) | EC50 (A549 [2]) [nM] | other results
1 | COc1cc2c(c(OC)c1OC)-c1ccc(OC)c(=O)cc1[C@@H](NC(=O)CCCCCCC(=O)OC1C3CC4CC1CC(OC(=O)[C@H](O)[C@@H](NC(=O)OC(C)(C)C)c1ccccc1)(C4)C3)CC2 (mixture of isomers) | Active | 2 | 
2 | COc1cc2c(c(OC)c1OC)-c1ccc(OC)c(=O)cc1[C@@H](NC(=O)CCCCCC(=O)OC1CCCCC1)CC2 | Active | 4.8 | 
3 | COc1cc2c(c(OC)c1OC)-c1ccc(OC)c(=O)cc1[C@@H](NC(=O)CCCC(=O)OC1C3CC4CC1CC(OC(=O)[C@H](O)[C@@H](NC(=O)OC(C)(C)C)c1ccccc1)(C4)C3)CC2 (mixture of isomers) |  | 220 | 
4 | COc1cc2c(c(OC)c1OC)-c1ccc(OC)c(=O)cc1[C@@H](NC(C)=O)CC2 [COLCHICINE] |  | 27 | Activity (A549 [3]): Active
5 | COc1cc2c(c(OC)c1OC)-c1ccc(OC)c(=O)cc1[C@@H](NC(=O)CCCCCC(=O)OC1C3CC4CC1CC(OC(=O)[C@H](O)[C@@H](NC(=O)OC(C)(C)C)c1ccccc1)(C4)C3)CC2 (mixture of isomers) | Active | 73 | inhibition (Bos taurus): Active; Activity (A549 [4]): Active
6 | COc1cc2c(c(OC)c1OC)-c1ccc(OC)c(=O)cc1[C@@H](NC(=O)CCCCCCCC(=O)OC1C3CC4CC(C3)CC1C4)CC2 (stereo not given in full) | Active | 3800 | 
7 | CC(=O)O[C@H]1C(=O)[C@@]2(C)[C@H]([C@H](OC(=O)c3ccccc3)[C@]3(O)C[C@H](OC(=O)[C@H](O)[C@@H](NC(=O)c4ccccc4)c4ccccc4)C(C)=C1C3(C)C)[C@]1(OC(C)=O)CO[C@@H]1C[C@@H]2O [PACLITAXEL] |  | 4.6 | Activity (A549 [5]): Active
8 | COc1cc2c(c(OC)c1OC)-c1ccc(OC)c(=O)cc1[C@@H](NC(=O)CCCCCCCC(=O)OC13CC4CC(CC(C4)C1)C3)CC2 |  | 29 | 
9 | COc1cc2c(c(OC)c1OC)-c1ccc(OC)c(=O)cc1[C@@H](NC(=O)CCCCCC(=O)Oc1ccccc1)CC2 |  | 5700 | Activity (A549 [3]): Active
10 | COc1cc2c(c(OC)c1OC)-c1ccc(OC)c(=O)cc1[C@@H](NC(=O)CCCCCCCCCCCOC(=O)[C@H](O)[C@@H](NC(=O)OC(C)(C)C)c1ccccc1)CC2 | Active | 41 | 
11 | COc1cc2c(c(OC)c1OC)-c1ccc(OC)c(=O)cc1[C@@H](NC(=O)CCCCCC(=O)OC(C)C)CC2 | Active | 30 | 
12 | COc1cc2c(c(OC)c1OC)-c1ccc(OC)c(=O)cc1[C@@H](NC(=O)CCCCCC(=O)OC13CC4CC(CC(C4)C1)C3)CC2 | Active | 11 | 
13 | COc1cc2c(c(OC)c1OC)-c1ccc(OC)c(=O)cc1[C@@H](NC(=O)CCCCCC(=O)OC1C3CC4CC(C3)CC1C4)CC2 (stereo not given in full) | Active | 6 | Activity (A549 (Homo sapiens)): Active
14 | COc1cc2c(c(OC)c1OC)-c1ccc(OC)c(=O)cc1[C@@H](NC(=O)CCCC(=O)OC1C3CC4CC(C3)CC1C4)CC2 (stereo not given in full) |  | 200 | Activity (A549 [3]): Active
15 | COC(=O)CCCCCC(=O)N[C@H]1CCc2cc(OC)c(OC)c(OC)c2-c2ccc(OC)c(=O)cc21 |  | 32 | Activity (A549 [3]): Active
16 | COc1cc2c(c(OC)c1OC)-c1ccc(OC)c(=O)cc1[C@@H](NC(=O)CCCCC(=O)OC1C3CC4CC(C3)CC1C4)CC2 (stereo not given in full) | Active | 830 | 
17 | COc1cc2c(c(OC)c1OC)-c1ccc(OC)c(=O)cc1[C@@H](NC(=O)CCCCCCC(=O)OC1C3CC4CC(C3)CC1C4)CC2 (stereo not given in full) | Active | 5 | 
